Compound activity: PubChem BioAssay, Broad Institute
Shown are actives, neighbours in structure and some others; about 1.7% of the full set was active somewhere.
CAL PDZ FP-1: human CAL PDZ-peptide interaction inhibition | Q9HD26 | purified CAL PDZ, TMR-peptide fluorescence polarization, 1 h | inhibition, % at 20 µM | 0.02% of 330,000 active;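 active means highest replicate inhibition of at least 40%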;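 further: plate controls were DMSO neutral control wells for no effect and unlabeled competitor peptide control wells for full effect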
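System: tagged CAL PDZ domain. Schedule: 1 h room-temperature incubation prior to read. Signal: fluorescence polarization (mP). Measure: percent inhibition from loss of millipolarization.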
ARNT TACC3 PPI: ARNT/TACC3 interaction disruption. Q9Y6A5. AlphaScreen His-ARNT PAS-B/GST-TACC3 binding, luminescence; TACC3 fragment carries E629A point mutation. inhibition, % at 9.99 µM. 0.66% of 390,000 active. AID 623870;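 active means mean inhibition of replicates at least 50% and at least half of replicates each reaching 50%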;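 further: 0% = complete ARNT plus TACC3 wells and 100% = ARNT alone without TACC3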
Rce1 inhib: inhibitors of yeast Ras-converting enzyme. 0.27% of 290,000 active. calls only. yeast membranes, quenched prenylated peptide cleavage fluorescence;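 active means fall in fluorescence gain of 50% or more versus controls, with final raw signal at or below 3038400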;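 further: plate controls were neutral control wells for no effect and wells lacking membranes for full effect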
Target sequence (Q03530 whole entry, looked up): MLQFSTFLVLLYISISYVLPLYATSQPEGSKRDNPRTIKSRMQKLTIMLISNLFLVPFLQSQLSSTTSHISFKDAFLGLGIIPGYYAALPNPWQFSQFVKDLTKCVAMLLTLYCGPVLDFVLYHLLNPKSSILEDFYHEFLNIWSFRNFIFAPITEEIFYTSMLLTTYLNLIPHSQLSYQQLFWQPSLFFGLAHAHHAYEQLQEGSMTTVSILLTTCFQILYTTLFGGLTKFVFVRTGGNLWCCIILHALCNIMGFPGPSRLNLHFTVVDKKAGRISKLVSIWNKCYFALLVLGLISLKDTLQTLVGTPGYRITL
AI-2 QS modul: modulates the Vibrio harveyi AI-2 quorum sensing system; AID 2094; Vibrio harveyi JMH597 AI-2 luminescence/OD600 ratio, 9 h; stronger effect = lower value; strain lacks LuxN and CqsS sensors; 0 = neutral-control median; activity change, % at 7.5 µM; 0.4% of 300,000 active; in the data active means activity change below about -75%, passing the limit was not always enough;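 further: luminescence divided by OD600 gain over 9 h not by final OD600 alone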
CAL PDZ FP-2: inhibitors of human CAL PDZ peptide binding; Q9HD26; purified CAL PDZ, TMR-peptide fluorescence polarization, 1 h; inhibition, % at 24.9 µM; 0.92% of 300,000 active; AID 602252;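 active means mean inhibition of at least 30% with at least half of replicates also reaching 30%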;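 further: 0% = DMSO neutral control and 100% = excess unlabeled competitor peptide PRC23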
Active calls of the source: *; i = inactive; / = no result shown; + = active, no number.

SMILES	CAL PDZ FP-1	ARNT TACC3 PPI	Rce1 inhib	AI-2 QS modul	CAL PDZ FP-2
Cc1cc(OCc2cccc(Cl)c2)c(C)cc1CN1CCOCC1	-1.6	-9.3	i	9.1	-2.1
C=CCc1ccccc1OCC(O)CN1CCN(C(=O)OCC)CC1 (centres undefined)	-0.3	-2.2	i	-10.6	-1.7
CCOc1ccc(NC(=O)CCN2CCN(S(=O)(=O)c3ccc(F)cc3)CC2)cc1	-0.2	-1.8	i	5.4	74.5*
COc1ccc(CN2CCN(Cc3ccc(CO)o3)CC2CCO)cc1C (centres undefined)	-9.6	24.9	i	6.6	-3.9
Cc1cc(C)n2nc(SCC(=O)N3CCCCC3C)nc2n1 (centres undefined)	0.3	-0.8	/	/	-0.5
CC(=O)NCCc1nc2ccccc2[nH]1	-1.1	-5.2	i	11.3	/
O=[N+]([O-])c1ccc(SCc2ccco2)cc1N1CCOCC1	-0.6	6.5	i	22.7	45.1*
CCCCCCCCOC(=O)C(NC(=O)CCC(=O)Nc1ccc(S(N)(=O)=O)cc1)C(O)c1ccccc1 (centres undefined)	0.6	-3.0	i	11.3	0.5
Cc1ccc(Cc2nc(-c3ccccn3)no2)cc1	0.3	16.8	i	-84.5*	0.3
Cc1ccc(Nc2nc(N)nc(CSc3nccn3C)n2)c(C)c1	-1.4	0.6	i	27.4	38.3*
C(=N\Nc1nc2ccccc2[nH]1)/C1CCCCC1	-1.5	45.9*	i	7.5	3.9
COCCNC(=O)C(=O)NCC1OCCN1S(=O)(=O)c1ccc(F)cc1 (centres undefined)	-0.3	-7.1	i	4.6	34.2*
C[n+]1c2n(c3ccccc31)N=C(c1cc(C(C)(C)C)c(O)c(C(C)(C)C)c1)CS2	-13.3	/	+	12.6	-4.8
Cc1c(C(=O)N2CCCCC2)c(S(=O)(=O)NCc2ccc(Cl)cc2)c(C)n1C	-0.4	-0.3	i	21.6	77.1*
O=C(O)CC(CNC(=O)C1CCCN1C(=O)OCc1ccccc1)c1ccccc1 (centres undefined)	/	-5.0	i	-2.1	74.5*
O=C1NC(=O)/C(=C\c2ccc(Oc3ccc([N+](=O)[O-])cn3)cc2)S1	-0.6	-6.9	i	61.3	-3.3
CCCC#Cc1ccc([C@H]2[C@@H](C#N)N(S(C)(=O)=O)[C@@H]2CO)cc1	/	1.3	/	/	/
Cc1ccc(CNc2ccc(O)cc2)cc1	1.9	24.3*	i	32.5	-1.7
C[C@H]1CN([C@@H](C)CO)S(=O)(=O)c2ccc(C3=CCCC3)cc2O[C@H]1CN(C)C(=O)CN(C)C	/	12.8	/	/	/
C[C@@H]1CCCCO[C@H](CN(C)Cc2ccc(C(=O)O)cc2)[C@H](C)CN([C@@H](C)CO)C(=O)c2cc(NS(=O)(=O)c3ccc(F)cc3)ccc2O1	/	-3.8	/	/	/
C(=N\Nc1nc2ccccc2[nH]1)/c1ccccc1	1.9	1.2	i	1.0	-0.4
CN(CC(=O)Nc1ccccc1Cl)C(=O)CN1C(=O)NC(c2ccccc2)(c2ccccc2)C1=O	-1.5	-1.1	/	/	84.8*
Cc1ccc(C2CC(c3cccs3)=NN2C(=O)CCl)cc1 (centres undefined)	/	12.0	i	15.5	91.3*
CN(Cc1ccccc1C#N)S(=O)(=O)c1cccs1	-0.4	-2.9	i	20.9	/
COc1cc(NC(=O)COc2cccc(C)c2C)ccc1NC(=O)c1ccco1	-1.3	5.6	/	25.8	-2.0
SMILES	CAL PDZ FP-1	ARNT TACC3 PPI	Rce1 inhib	AI-2 QS modul	CAL PDZ FP-2
NNc1ccc2nncn2n1	-0.2	-12.7	i	-5.2	-3.1
Cc1[nH]c2ccccc2c1C(=O)C(=O)NCCOc1ccccc1	-0.6	-3.7	i	11.0	45.9*
O=C(CC(=O)N/N=C/c1ccccc1)NCc1ccccc1	-1.1	1.0	i	27.1	146.6*
COC(=O)c1c(N)n(CCCN2CCOCC2)c2nc3ccccc3nc12	0.1	7.6	i	5.7	9.8
Cc1ccc(C)n1Cc1ccccc1Cl	-0.8	20.7	i	28.9	/
O=C1C(NS(=O)(=O)c2cccs2)=C(N2CCOCC2)C(=O)c2ccccc21	0.6	10.8	i	4.8	-1.7
Cc1n[nH]c(=O)nc1NCc1ccco1	-0.3	-2.0	i	7.0	0.2
CNC(=S)N/N=C/c1cn(Cc2c(F)cccc2Cl)c2ccccc12	-0.6	-3.8	+	2.5	-2.7
CCc1ccc(OCC(=O)N2CCc3ccccc32)cc1	-0.8	-2.2	i	-46.8	37.8*
Cc1ccc(Cl)cc1NC(=O)COC(=O)CN1C(=O)C2CCCCC2C1=O (centres undefined)	-0.3	6.3	/	/	/
S=C(NCCN1CCOCC1)N/N=C/c1ccccc1	/	-0.8	/	5.8	-1.3
O=C(COC(=O)/C=C/c1cn(-c2ccccc2)nc1-c1ccc2c(c1)OCCO2)NC1CCS(=O)(=O)C1 (centres undefined)	-5.4	-1.5	+	15.3	-5.0
Nc1ncnc2c1C(c1ccccc1)c1c(ccc3ccccc13)O2 (centres undefined)	62.1*	-9.1	/	/	-5.0
CCCn1c(SCCN2C(=O)c3ccccc3C2=O)n[nH]c1=O	1.0	-6.3	i	15.6	-0.2
O=C(COC(=O)Cn1cnc2ccccc21)Nc1ccc(F)c(F)c1	0.0	0.4	/	/	/
CCCCC(=O)NC(c1ccc(C(C)C)cc1)c1ccc2cccnc2c1O (centres undefined)	-0.8	-12.5	i	26.1	-1.6
Cc1cc(=O)oc(C)c1C(=O)NCCc1ccc(F)cc1	/	3.3	i	11.1	38.9*
O=[N+]([O-])c1ccc(N/N=C/c2cccc(O)c2)cc1	0.5	-19.8	i	-85.9*	-2.4
COC(=O)c1ccccc1NC1=C/C(=N\S(=O)(=O)c2ccc(C(=O)O)cc2)c2ccccc2C1=O	2.0	71.8*	i	54.9	-0.3
COc1ccc(C(=O)NNC(=S)NC(=O)c2cccs2)cc1	-4.2	23.7	i	-81.5*	0.3
Cc1onc(-c2ccccc2)c1C(=O)NC(=S)NNC(=O)c1ccc(O)cc1O	-1.2	95.4*	i	-1.1	-4.8
O=C(NCCc1ccccc1)C1CCC(CNS(=O)(=O)c2ccc(F)cc2)CC1 (centres undefined)	0.0	-3.0	i	18.6	40.6*
O=C(Nc1ccc(N2CCCCCC2)cc1)c1cccc(S(=O)(=O)N2CCOCC2)c1	-0.3	/	/	/	36.3*
CCc1cccc(NC(=O)CCNS(=O)(=O)c2ccc3[nH]c(=O)oc3c2)c1	-1.1	0.6	i	20.9	40.1*
CC(C)Oc1ccc(C2CC(=O)N(c3cccc(/C=C/C(=O)O)c3)C2=O)cc1 (centres undefined)	-0.9	+	i	23.6	-2.3
CCOC(=O)c1cc2c(c(CCO)n1)[C@H](CCO)N(S(=O)(=O)C(C)(C)C)C2	0.2	-3.8	/	/	-1.4
Nc1nnc(SCCOc2cccc(Br)c2)s1	1.2	-11.7	i	-78.7*	/
O=C(NCc1ccccc1)c1ccc(Cl)c(S(=O)(=O)N2CCCC2)c1	-2.3	-1.5	/	/	-4.2
CCN(CC(=O)Nc1c(F)cccc1F)C(=O)Cn1[nH]c(=O)c2ccccc2c1=O	-0.3	-5.2	/	/	77.8*
CCNC(=S)N/N=C/c1cn(Cc2ccccc2F)c2ccccc12	-2.4	0.0	i	22.9	3.1
